# Test results taken from ChEMBL document CHEMBL2384924, “Antagonists for the orphan G-protein-coupled receptor GPR55 based on a coumarin scaffold” (J Med Chem, 2013).
# Active and inactive are the calls of the source. The rule behind the calls is not given here.
# Columns and labels:
# [1] = molecular target: T1, G-protein coupled receptor 55 (Homo sapiens, UniProt Q9Y2T6); test: Agonist activity at human GPR55 transfected in CHO cells at 10 uM after 90 mins by beta-arrestin translocation assay; format: cell-based
# How it was run: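 CHO cells stably expressing human GPR55 (β-galactosidase fragment complementation) were seeded at 20,000 cells/well in Opti-MEM with 2% FCS for 24 h at 37°C. Compound was diluted in PBS with 10% DMSO and 0.1% BSA, screened at 10 µM and incubated 90 min at 37°C. Galacton-Star/Emerald-II/lysis buffer (1:5:19) was added for 60 min at RT, then luminescence was read. Response is relative to 1 µM LPI (100%).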
# [2] = molecular target: T1, G-protein coupled receptor 55; test: Antagonist activity at human GPR55 transfected in CHO cells assessed as inhibition of LPI-induced beta-arrestin recruitment at 10 uM incubated 60 mins prior to LPI addition by beta-arrestin translocation assay; format: cell-based; design: scale not given: the % may be the effect or the level left
# How it was run: (§1)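 CHO cells stably expressing human GPR55 were seeded at 20,000 cells/well for 24 h at 37°C. Compound in PBS/10% DMSO/0.1% BSA was added 60 min before 1 µM LPI. Galacton-Star/Emerald-II/lysis buffer (pH 8) was applied for 60 min at RT, with luminescence read-out. Screening was at 10 µM (% inhibition). IC50 was measured where inhibition exceeded 60%. Three independent experiments in duplicate.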
# [3] = molecular target: T1, G-protein coupled receptor 55; test: Antagonist activity at human GPR55 transfected in CHO cells assessed as inhibition of LPI-induced beta-arrestin recruitment incubated 60 mins prior to LPI addition by beta-arrestin translocation assay; format: cell-based; how it was run: as §1
# [4] = molecular target: T2, N-arachidonyl glycine receptor (Homo sapiens, UniProt Q14330); test: Antagonist activity at human GPR18 transfected in CHO cells assessed as delta9-THC-induced beta-arrestin recruitment incubated 60 mins prior to delta9-THC addition by beta-arrestin translocation assay; format: cell-based
# T2 sequence (Q14330 whole entry): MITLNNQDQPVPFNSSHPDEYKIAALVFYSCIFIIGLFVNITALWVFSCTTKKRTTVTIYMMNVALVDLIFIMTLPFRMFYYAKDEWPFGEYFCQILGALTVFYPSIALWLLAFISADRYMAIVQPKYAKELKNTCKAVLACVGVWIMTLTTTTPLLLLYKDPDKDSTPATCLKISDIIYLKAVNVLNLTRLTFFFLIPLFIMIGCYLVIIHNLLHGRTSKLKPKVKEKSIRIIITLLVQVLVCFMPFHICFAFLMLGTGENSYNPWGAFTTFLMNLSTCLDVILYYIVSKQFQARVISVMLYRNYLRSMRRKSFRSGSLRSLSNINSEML
# How it was run: (§2)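 CHO cells stably expressing human GPR18 were seeded at 20,000 cells/well for 24 h at 37°C. Compound in PBS/10% DMSO/0.1% BSA was added 60 min before the GPR18 agonist 3 at 10 µM. The supplier's detection reagent was used, and luminescence was read after 60 min at RT. Screening was at 10 µM (% inhibition); IC50 from concentration-inhibition curves. Three independent experiments in duplicate.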
# [5] = molecular target: T3, N-arachidonyl glycine receptor (Homo sapiens) (UniProt Q14330); test: Antagonist activity at human GPR18 transfected in CHO cells assessed as delta9-THC-induced beta-arrestin recruitment at 10 uM incubated 60 mins prior to delta9-THC addition by beta-arrestin translocation assay; format: cell-based; design: scale not given: the % may be the effect or the level left; how it was run: as §2
# T3 sequence (whole entry): T2 sequence (Q14330 whole entry)
# [6] = molecular target: T4, Cannabinoid receptor 1 (Homo sapiens, UniProt P21554); test: Displacement of [3H]-CP55,940 from human CB1 receptor transfected in CHOK1 cells at 10 uM; format: cell-based; conditions: CHO-K1
# How it was run: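 Human CB1 from membrane preparations of stably transfected CHO cells, 25 µg protein per vial. Competition with [3H]CP55,940 at 0.1 nM final, with test compound at 10 µM, read as % inhibition of radioligand binding. Final DMSO 2.5%. Three independent experiments in duplicate.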
# [7] = molecular target: Cannabinoid receptor 2 (Homo sapiens, UniProt P34972); test: Displacement of [3H]-CP55,940 from human CB2 receptor transfected in CHOK1 cells; format: cell-based, CHO-K1
# How it was run: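 CHO cells stably expressing human CB2 supplied the membranes, 1 µg protein per vial. Compounds were screened at 10 µM, and full competition curves were run where inhibition was about 50% or more. Three independent experiments in duplicate.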
# [8] = molecular target: T4, Cannabinoid receptor 1; test: Displacement of [3H]-CP55,940 from human CB1 receptor transfected in CHOK1 cells; format: cell-based, CHO-K1
# Sequence of Cannabinoid receptor 2 (P34972 whole entry): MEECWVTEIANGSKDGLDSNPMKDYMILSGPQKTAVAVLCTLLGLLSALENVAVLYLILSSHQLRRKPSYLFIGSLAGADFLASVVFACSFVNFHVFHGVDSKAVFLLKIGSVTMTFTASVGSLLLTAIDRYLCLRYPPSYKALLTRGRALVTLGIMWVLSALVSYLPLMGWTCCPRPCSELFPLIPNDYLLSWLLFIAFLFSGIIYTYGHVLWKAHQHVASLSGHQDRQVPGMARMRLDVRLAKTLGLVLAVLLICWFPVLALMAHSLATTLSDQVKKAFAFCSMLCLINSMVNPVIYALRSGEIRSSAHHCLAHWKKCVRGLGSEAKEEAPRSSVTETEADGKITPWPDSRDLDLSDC
# T1 sequence (Q9Y2T6 whole entry, the tested form may be a part): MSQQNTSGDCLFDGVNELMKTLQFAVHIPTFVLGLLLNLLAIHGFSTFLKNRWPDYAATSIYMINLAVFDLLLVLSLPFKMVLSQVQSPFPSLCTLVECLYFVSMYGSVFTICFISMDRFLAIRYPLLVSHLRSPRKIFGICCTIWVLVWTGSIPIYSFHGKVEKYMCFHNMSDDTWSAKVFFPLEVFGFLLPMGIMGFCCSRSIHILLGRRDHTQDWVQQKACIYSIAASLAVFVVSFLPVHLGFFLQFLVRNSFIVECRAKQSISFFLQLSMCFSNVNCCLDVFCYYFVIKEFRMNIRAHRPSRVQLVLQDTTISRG
# T4 sequence (P21554 whole entry): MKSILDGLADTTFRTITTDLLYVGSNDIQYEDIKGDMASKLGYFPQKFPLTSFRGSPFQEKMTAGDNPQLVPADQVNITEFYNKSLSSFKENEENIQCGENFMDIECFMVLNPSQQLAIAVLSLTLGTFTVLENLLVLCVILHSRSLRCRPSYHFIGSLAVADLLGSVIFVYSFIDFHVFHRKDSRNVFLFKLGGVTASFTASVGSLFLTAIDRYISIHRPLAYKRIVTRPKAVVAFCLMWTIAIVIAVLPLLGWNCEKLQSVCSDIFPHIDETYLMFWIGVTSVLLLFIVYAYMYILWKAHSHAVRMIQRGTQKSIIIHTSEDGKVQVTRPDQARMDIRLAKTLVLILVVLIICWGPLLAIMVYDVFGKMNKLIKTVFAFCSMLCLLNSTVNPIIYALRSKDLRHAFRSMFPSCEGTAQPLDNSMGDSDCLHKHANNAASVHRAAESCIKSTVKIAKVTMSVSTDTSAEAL
Structure (SMILES),Activity [1],Activity [2] [%],IC50 [3] [µM],IC50 [4] [µM],Activity [5] [%],Activity [6] [%],Ki [7] [µM],Ki [8] [µM]
COc1cccc(Cc2cc3c(OC)cc(CO)cc3oc2=O)c1,inactive,13,> 10,–,–,–,–,–
COc1cccc2cc(Cc3ccccc3)c(=O)oc12,inactive,5,> 10,–,–,–,–,–
CCCCCCC(C)(C)c1ccc([C@@H]2C[C@H](O)CC[C@H]2CCCO)c(O)c1 [CP-55940],–,–,–,5.99,–,–,–,–
CCCCCCC(C)(C)c1cc(OC)c2cc(Cc3ccccc3OC)c(=O)oc2c1,inactive,25,> 10,> 10,26,–,–,–
Cc1cc2c(ccc3ccccc32)oc1=O,inactive,28,> 10,–,–,–,–,–
COc1cccc(Cc2cc3c(OC)cc(CBr)cc3oc2=O)c1,inactive,18,> 10,–,–,–,–,–
CCCCCc1cc(O)c2cc(Cc3cccc(Cl)c3)c(=O)oc2c1,inactive,30,> 10,–,–,–,–,–
Cc1cc2cc(Cl)cc(Br)c2oc1=O,inactive,45,> 10,–,–,–,–,–
CCCCCc1cc(O)c2cc(Cc3ccccc3Cl)c(=O)oc2c1,inactive,0,> 10,> 10,0,–,–,–
CCCCC1(c2cc(OC)c3cc(Cc4ccccc4OC)c(=O)oc3c2)CCCC1,inactive,30,> 10,> 10,25,–,–,–
COc1c(C)c(C)c2oc(=O)c(Cc3ccc(F)cc3)cc2c1C,inactive,–,13.5,> 10,32,49,1.48,10
COc1ccc2cc(Cc3ccccc3)c(=O)oc2c1,inactive,53,10,–,–,–,–,–
CCCCCc1cc(OC)c2cc(Cc3cccc(C)c3)c(=O)oc2c1,inactive,27,> 10,–,–,–,–,–
O=c1oc2ccc3ccccc3c2cc1Cc1ccccc1,inactive,–,2.81,–,–,–,–,–
COc1cccc(Cc2cc3c(OC)cc(Br)cc3oc2=O)c1,inactive,–,3.99,> 10,31,38,–,–
Cc1cc2cc(I)ccc2oc1=O,inactive,40,> 10,–,–,–,–,–
O=c1oc2ccc(I)cc2cc1Cc1ccccc1,inactive,46,> 10,–,–,–,–,–
CCCCCc1cc(O)c2cc(Cc3ccccc3C)c(=O)oc2c1,inactive,19,> 10,> 10,10,–,–,–
CCCCCc1cc(OC)c2cc(Cc3ccccc3Cl)c(=O)oc2c1,inactive,–,9,> 10,25,–,–,–
CCCCCc1cc(OC)c2cc(Cc3cc(C)c(OC)c(C)c3)c(=O)oc2c1,inactive,44,> 10,–,–,–,–,–
COc1cc(Br)cc2cc(C)c(=O)oc12,inactive,16,> 10,–,–,–,–,–
COc1ccccc1Cc1cc2c(C)c(OC)c(C)c(C)c2oc1=O,inactive,–,0.981,> 10,27,–,0.338,3.66
Cc1c(O)c(C)c2cc(Cc3ccccc3)c(=O)oc2c1C,inactive,–,9.32,> 10,16,21,3.42,> 10
CCCCCc1cc(OC)c2cc(Cc3ccccc3)c(=O)oc2c1,inactive,36,> 10,–,–,–,–,–

Structure (SMILES),Activity [1],Activity [2] [%],IC50 [3] [µM],IC50 [4] [µM],Activity [5] [%],Activity [6] [%],Ki [7] [µM],Ki [8] [µM]
Cc1ccccc1Cc1cc2c(C)c(O)c(C)c(C)c2oc1=O,inactive,–,5.16,> 10,38,45,1.56,≥ 10
Cc1ccc(Cc2cc3c(O)cc(C)cc3oc2=O)cc1,inactive,42,> 10,–,–,–,–,–
CCCCCc1cc(O)c2cc(Cc3ccccc3)c(=O)oc2c1,inactive,0,> 10,–,–,–,–,–
COc1ccc(Br)c2oc(=O)c(Cc3ccccc3)cc12,inactive,2,> 10,–,–,–,–,–
Cc1cc(O)c2cc(Cc3ccccc3C)c(=O)oc2c1,inactive,45,> 10,–,–,–,–,–
CCCCCc1cc(OC)c2cc(Cc3cccc(Cl)c3)c(=O)oc2c1,inactive,36,> 10,–,–,–,–,–
O=c1oc2ccccc2cc1Cc1ccccc1,inactive,28,> 10,–,–,–,–,–
CCCCCc1cc(OC)c2cc(Cc3ccc(F)cc3)c(=O)oc2c1,inactive,57,10,–,–,–,–,–
COc1c(C)c(C)c2oc(=O)c(Cc3ccccc3C)cc2c1C,inactive,–,7.69,> 10,33,–,0.66,7.86
COc1cccc2cc(C)c(=O)oc12,inactive,7,> 10,–,–,–,–,–
CCCCCc1cc(O)c2cc(Cc3cccc(C)c3)c(=O)oc2c1,inactive,19,> 10,–,–,–,–,–
COc1ccc2oc(=O)c(Cc3ccccc3)cc2c1,inactive,54,10,–,–,–,–,–
COc1ccc2oc(=O)c(C)cc2c1,inactive,13,> 10,–,–,–,–,–
O=c1oc2cccc(O)c2cc1Cc1ccccc1,inactive,6,> 10,–,–,–,–,–
COc1ccccc1Cc1cc2c(C)ccc(C)c2oc1=O,inactive,–,7.14,> 10,0,16,6.83,> 10
COc1c(C)c(C)c2oc(=O)c(Cc3ccccc3)cc2c1C,inactive,–,12.8,≥ 10,46,42,1.77,≥ 10
COc1cccc(Cc2cc3c(OC)cccc3oc2=O)c1,inactive,54,10,–,–,–,–,–
COc1ccc2cc(C)c(=O)oc2c1,inactive,25,> 10,–,–,–,–,–
COc1cccc2oc(=O)c(Cc3ccccc3)cc12,inactive,43,> 10,–,–,–,–,–
CCCCCCC(C)(C)c1cc(OC)c2cc(Cc3ccccc3)c(=O)oc2c1,inactive,51,10,> 10,31,–,–,–
Cc1c(O)c(C)c2cc(Cc3ccc(F)cc3)c(=O)oc2c1C,inactive,–,10.3,≥ 10,47,34,0.444,> 10
CCCCCc1cc(O)c2cc(Cc3ccccc3O)c(=O)oc2c1,inactive,37,> 10,–,–,–,–,–
COc1cc(C)cc2oc(=O)c(Cc3ccccc3)cc12,inactive,–,6.74,> 10,24,45,≥ 10,≥ 10
